DNMT1 inh = blocks human DNA methyltransferase DNMT1; 360,000 tested, 0.83% active; inhibition (reported as % activation of signal), % at 10 µM; DNMT1 molecular beacon, Hinp1I cleavage, fluorescence; P26358; in the data active means inhibition above about 50%
STEP inh = blocks human striatal-enriched tyrosine phosphatase; recombinant STEP, OMFP fluorogenic substrate, fluorescence; 360,000 tested, 0.25% active; inhibition, % at 20 µM; P54829;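 active means inhibition at 20 µM, scaled per plate between control wells, above about 37%, limit read from the data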;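 further: 0% = DMSO with enzyme and substrate and 100% = substrate only without enzyme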
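Assay system: isolated STEP enzyme / Timing: 20 min at room temperature, dark / Doses: 20 µM, 1% DMSO / Technique: fluorescence intensity, excitation 480 nm, emission 540 nm / Reagent: fluorogenic phosphatase substrate OMFP at 25 µM final / Measure: percent inhibition scaled to no-enzyme and uninhibited-enzyme controls, plate-pattern corrected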
SUMO1 PPI mod = modulators of human SUMO1-mediated protein-protein interactions; P63165; SUMO1 binding to a labelled peptide, TR-FRET, 1 h; 360,000 tested, 0.33% active; inhibition, % at 20 µM; in the data active means inhibition above about 37%
Scp-1 inhibitor = blocks human Scp-1 phosphatase activity. Q9GZU7. Recombinant Scp1, phosphopeptide, malachite green phosphate absorbance. inhibition, % at 20 µM. 340,000 tested, 0.88% active. AID 493091;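 active means inhibition above about 50% at 20 µM, limit read from the data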;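 further: plate controls were DMSO wells with enzyme for no effect and wells lacking enzyme for full effect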
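Incubation: 45 min enzyme reaction at room temperature / System: truncated SCP-1 phosphatase (76-261aa) / Reagent: Phospho 17-mer peptide substrate / Buffer or medium: Acidic Tris acetate buffer with magnesium and detergent / Signal: absorbance at 630 nm / Doses: one concentration, 20 µM, with 1.0% DMSO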
LMPTP block = blocks human LMPTP phosphatase. P24666. recombinant LMPTP-A, OMFP fluorogenic substrate, fluorescence intensity. inhibition, % at 20 µM. 360,000 tested, 0.22% active. AID 651560;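 active means compounds that cut the enzyme signal by at least half of the control window in the single-dose screen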;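 further: plate controls were DMSO wells with enzyme plus substrate for no effect and substrate without enzyme for full effect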
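Material: LMPTP-A; amount: 0.625 nM enzyme; doses: single 20 µM dose; times: reaction 50 min, room temperature, dark; technique: fluorescence intensity of OMFP turnover product; benchmarks: no-enzyme and uninhibited controls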
GRK2 inh = inhibitors of human GRK2 displacing RNA aptamer. inhibition of aptamer binding, % at 10 µM. 330,000 tested, 0.59% active. bead flow cytometry, FAM-aptamer displacement from GRK2. P25098. AID 488847;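 active means inhibition of aptamer binding above 40%, roughly 3 SD of noise, on plates passing a quality check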;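 further: median bead fluorescence of bound FAM aptamer so fluorescent compounds give negative values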
Target sequence (P25098 whole entry, looked up): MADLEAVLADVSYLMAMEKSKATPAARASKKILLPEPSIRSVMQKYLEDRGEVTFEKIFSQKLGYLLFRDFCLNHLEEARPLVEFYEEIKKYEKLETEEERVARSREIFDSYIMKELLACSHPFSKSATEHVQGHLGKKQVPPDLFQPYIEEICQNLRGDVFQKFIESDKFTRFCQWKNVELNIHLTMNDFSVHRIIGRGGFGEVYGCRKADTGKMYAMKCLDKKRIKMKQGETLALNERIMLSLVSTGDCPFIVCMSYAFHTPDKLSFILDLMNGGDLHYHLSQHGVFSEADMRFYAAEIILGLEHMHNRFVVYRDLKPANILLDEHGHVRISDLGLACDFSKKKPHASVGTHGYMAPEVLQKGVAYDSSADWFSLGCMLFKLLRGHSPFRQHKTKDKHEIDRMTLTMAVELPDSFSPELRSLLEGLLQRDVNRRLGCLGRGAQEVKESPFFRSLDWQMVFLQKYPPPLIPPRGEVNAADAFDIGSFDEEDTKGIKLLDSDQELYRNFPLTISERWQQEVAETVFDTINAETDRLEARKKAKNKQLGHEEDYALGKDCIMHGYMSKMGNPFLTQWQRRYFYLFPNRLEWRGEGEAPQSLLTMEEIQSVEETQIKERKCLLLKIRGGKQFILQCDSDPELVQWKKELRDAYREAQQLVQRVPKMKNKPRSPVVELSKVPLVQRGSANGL
Scp-1 conf = Scp-1 (human) inhibition, single-dose confirmed; shares compounds with Scp-1 inhibitor; recombinant SCP-1 catalytic domain, phosphate release, malachite green absorbance; inhibition, % at 20 µM; 2,500 tested, 61% active; AID 540281;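 further: plate controls were DMSO with enzyme for no effect and buffer wells lacking enzyme for full effect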
Scp-1 MG ctr = counter-screen for Scp-1 inhibitors: colorimetric interference | apparent inhibition (interference), % at 20 µM | Colorimetric interference counterscreen, malachite green absorbance 630 nm | shares compounds with Scp-1 inhibitor | 2,500 tested, under 10 active;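 further: compounds added after enzyme reaction finished so only phosphate colour detection is probed; plate controls were DMSO wells with completed Scp-1 reaction for no effect and substrate wells lacking enzyme for full effect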
Scp-1 Tm shift = validation of human Scp-1 inhibitors by thermal shift binding. 1,500 tested, 25% active. Recombinant SCP1, Sypro Orange thermal shift Tm. shares compounds with Scp-1 inhibitor. thermal shift relative to vanadate control, % at 40 µM;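 active means substances whose mean melting-temperature shift, as a percentage of the reference inhibitor's shift, reaches about 5.3%, limit read from the data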;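 further: 0% = Tm of DMSO wells and 100% = Tm with sodium orthovanadate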
The depositor's hits bear a star; . = no result shown. Shown are actives, neighbours in structure and some others; about 2.1% of the full set was active somewhere.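 How the source made its calls, unless noted: active means inhibition of at least 30% at 20 µM; inactive means the rest.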

SMILES	DNMT1 inh	STEP inh	SUMO1 PPI mod	Scp-1 inhibitor	LMPTP block	GRK2 inh	Scp-1 conf	Scp-1 MG ctr	others
CCOC(=O)c1ccc(NC(=O)c2nc[nH]c2C(=O)N[C@H](C)CO)cc1	4	2	1	.	-2	.	.	.
C=CCC[C@@H](Cc1ccc(F)cc1)C(=O)OC[C@H](Cc1c[nH]c2ccccc12)NC(=O)[C@@H](CC=C)CC(=O)N[C@@H](CO)Cc1ccccc1	9	-2	4	-12	2	2	.	.
C/C(=N\NC(=O)c1cc(Br)ccc1O)c1cccc(NC(=O)c2ccccc2F)c1	2	9	15	86*	4	3	79*	-13	Scp-1 Tm shift=5.8*
O=[N+]([O-])c1ccc(Br)c(CN2CCN(c3ncc(Cc4ccccc4)cn3)CC2)c1	.	.	-11	.	3	.	.	.
CCc1ccc(CNC(=O)C2CCN(S(=O)(=O)N3CCCCC3)CC2)cc1	5	-2	-1	.	-3	.	.	.
O=C(c1ccccc1F)N1CCCC(N2CCN(Cc3ccc4c(c3)OCO4)CC2)C1 (stereo not given)	2	3	2	.	-1	.	.	.
CCn1cc(S(=O)(=O)c2ccc(C)cc2)c(=O)c2cc(F)c(N3CCN(C)CC3)cc21	-1	0	3	61*	2	0	-25	-22
Cn1nnnc1Sc1ncnc2scc(-c3ccccc3C(F)(F)F)c12	8	-1	5	55*	-1	3	-16	-28
Cc1ccc(-c2cc(C(=O)Nc3cccnc3)c3ccccc3n2)o1	51*	1	0	60*	2	0	57*	-1	Scp-1 Tm shift=5.7*
Cc1nn(CC(=O)NCc2cccs2)c(=O)c2nn(-c3ccccc3)c(C)c12	-3	-2	-2	51*	-2	10	-18	-18
CN1/C(=C/c2cccc[n+]2CCO)Sc2ccccc21	3	0	-18	103*	-1	2	18	-7
COc1ccc([C@H]2CN(c3ccc(OC)cc3)C(=O)[C@@H]2CC(=O)Nc2ccc(Br)cc2)cc1	-10	0	5	.	3	.	.	.
Cn1nc(C(=O)Nc2ccc(-n3cnnn3)cc2)c2ccccc2c1=O	-2	3	2	99*	1	0	70*	-11	Scp-1 Tm shift=-27
Cn1nnnc1Sc1ncnc2scc(-c3cccs3)c12	.	.	.	58*	.	0	-3	-22
CC(=O)c1ccc(NC(=O)CSc2ccsc2[N+](=O)[O-])cc1	27	2	-1	72*	12	.	64*	-13	Scp-1 Tm shift=7.1*
O=C(O)c1ccc2c(c1)C1C=CCC1C(c1ccncc1)N2 (stereo not given)	-1	1	1	9	-2	6	.	.
CN(C)S(=O)(=O)c1ccc(C(=O)OCc2nnc(-c3ccccc3)o2)cc1	0	-1	2	-5	0	1	.	.
CC(OC(=O)c1ccc(NC(=O)CC#N)cc1)C(=O)Nc1nc(-c2ccccc2)cs1 (stereo not given)	-28	-2	6	-7	4	0	.	.
COc1ccc(NC(=O)N(C)C[C@H]2Oc3ccc(NC(=O)Nc4ccc(C(F)(F)F)cc4)cc3C(=O)N([C@H](C)CO)C[C@@H]2C)cc1	-18	0	5	50*	3	3	13	-7
CCOC(=O)c1ccc2c(c1)N(C)C(=O)c1ccccc1S2	0	-2	-1	53*	-1	0	3	-10
Cc1cc(Br)cn2c(Cc3ccccc3)c(-c3ccco3)nc12	5	7	-5	.	3	.	.	.
COc1ccccc1-n1cnc2c(c1=O)c1nc3ccccc3nc1n2-c1ccc(C)c(C)c1	24	17	1	96*	7	.	67*	-6	Scp-1 Tm shift=-8
CC(C)NC(=O)N[C@H]1C=C[C@H](CC(=O)NCc2ccc(Oc3ccccc3)cc2)O[C@@H]1CO	.	.	-2	.	0	.	.	.
O=C(CCCc1c[nH]c2ccccc12)Nc1ccc2ccccc2c1	-16	3	-2	59*	1	0	-11	-5
CC1(C(=O)Nc2ccc3c(c2)OCCO3)CCC(=O)N1C1CCN(Cc2ccccc2)CC1 (stereo not given)	-2	2	4	.	-1	.	.	.
SMILES	DNMT1 inh	STEP inh	SUMO1 PPI mod	Scp-1 inhibitor	LMPTP block	GRK2 inh	Scp-1 conf	Scp-1 MG ctr	others
Cc1ccc(-n2cc(CN(C)Cc3nccn3C)c(-c3ccc(F)cc3)n2)cc1	-4	-8	4	-7	1	0	.	.
O=[N+]([O-])c1ccc(-c2nc(Nc3cccc(O)c3)c3ccccc3n2)cc1	-3	-5	-28	-10	7	2	.	.
Cc1nnc(NC(=O)COc2ccc3c(C)cc(=O)oc3c2)s1	9	3	32	71*	1	0	65*	-8	Scp-1 Tm shift=2
O=C(O)CCc1ccc(-c2ccc(F)cc2)n1CC(=O)O	6	-1	0	3	0	6	.	.
CCN1C(=NCc2cc(OC)c(OC)c(OC)c2)N[C@@H](c2ccccc2)C(C(=O)OC)=C1C	5	0	3	54*	0	3	-13	-13
CC(C)(C)N1C(=O)c2ccccc2NC(=O)C1C(=O)NCCOc1ccccc1 (stereo not given)	.	.	-3	.	-3	.	.	.
CCOc1ccccc1NC(=O)Nc1cc(S(=O)(=O)N(C)C)ccc1C	-1	-2	1	73*	-1	1	-5	-5
